In publication PMC9055608 (RSC Advances, 2020):

How the values were obtained:
[1] = test system: SKOV3; assay: MTT cell proliferation assay, SKOV3; assay type: cell-based, human; details: SKOV3, ovary; MTT, 72 h
Summary of the method: (§1)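 ATCC lines grown in DMEM or RPMI-1640 with 10% heat-inactivated FBS and 1% penicillin/streptomycin at 37 °C, 5% CO2. Log-phase cells seeded at about 4000–5000/well and left to adhere 24 h. Sextuplicate wells, 72 h. MTT for 4 h, then DMSO and absorbance. IC50 taken from dose–response curves.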

[2] = test system: DU-145; assay: MTT cell proliferation assay, DU-145; assay type: cell-based, human; details: DU-145, prostate; MTT, 72 h
Summary of the method: as §1

[3] = cisplatin; cited from earlier work
[4] = test system: N87; assay: MTT cell proliferation assay, N87; assay type: cell-based, human; details: N87, stomach; MTT, 72 h
Summary of the method: as §1

[5] = test system: MCF-7 xenograft tumour; assay: Pathological tissue sections; assay type: in vivo, nude mice; details: positive control group, cisplatin 5 mg kg^−1
Summary of the method: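 Tumour-bearing nude mice were anaesthetised and killed after the 9-day dosing. Heart, liver, spleen, lung, kidney, brain and tumour were fixed in 10% formalin, embedded in paraffin, cut into 4 μm sections and stained with haematoxylin–eosin.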

[6] = test system: SKMEL-28; assay: MTT cell proliferation assay, SKMEL-28; assay type: cell-based, human; details: SKMEL-28, skin; MTT, 72 h
Summary of the method: as §1

[7] = test system: HT-29; assay: MTT cell proliferation assay, HT-29; assay type: cell-based, human; details: HT-29, colon; MTT, 72 h
Summary of the method: as §1

[8] = test system: A375; assay: MTT cell proliferation assay, A375; assay type: cell-based, human; details: A375, melanoma; MTT, 72 h
Summary of the method: as §1

[9] = test system: MDA-MB453; assay: MTT cell proliferation assay, MDA-MB453; assay type: cell-based, human; details: MDA-MB453, breast; MTT, 72 h
Summary of the method: as §1

[10] = test system: MDA-MB231; assay: MTT cell proliferation assay, MDA-MB231; assay type: cell-based, human; details: MDA-MB231, breast; MTT, 72 h
Summary of the method: as §1

[11] = test system: SKBR3; assay: MTT cell proliferation assay, SKBR3; assay type: cell-based, human; details: SKBR3, breast; MTT, 72 h
Summary of the method: as §1

[12] = Mouse weight during in vivo efficacy study; design: species or system nude mice; details: during the nine days of treatment
[13] = test system: MCF-7; assay: MTT cell proliferation assay, MCF-7; assay type: cell-based, human; details: MCF-7, breast; MTT, 72 h
Summary of the method: as §1

[14] = test system: A-549; assay: MTT cell proliferation assay, A-549; assay type: cell-based, human; details: A-549, lung; MTT, 72 h
Summary of the method: as §1

[15] = test system: MCF-7 xenograft tumour; assay: Drug efficacy in vivo, MCF-7 breast cancer model; design: species or system nude mice; details: positive control
[16] = test system: Calu-3; assay: MTT cell proliferation assay, Calu-3; assay type: cell-based, human; details: Calu-3, lung; MTT, 72 h
Summary of the method: as §1

In the case of `N.N.[Cl][Pt][Cl]` [Cisplatin, cis-platinum, reference compound], the IC50 [1] is listed as 4.15 ± 0.3 µM, the IC50 [2] is listed as 2820 ± 140 nM and the AUC0→t [3] is listed as 36 000 μg L^−1 h. For the same compound, the CL [3] was 0.23 L·kg/h, the IC50 [4] was 8.35 ± 0.3 µM and the tumour histopathology [5] was “a large amount of tumour cell necrosis with nucleolysis”. It also gave an IC50 [6] of 12.9 ± 0.96 µM, an IC50 [7] of 4.71 ± 0.17 µM and an IC50 [8] of 5.28 ± 0.18 µM. For the same compound, the IC50 [9] was 15.4 ± 0.83 µM, the IC50 [10] was 12.8 ± 0.58 µM and the IC50 [11] was 3.04 ± 0.17 µM. For the same compound, the “mouse weight course (in words)” value [12] was “obvious weight loss”, the IC50 [13] was 11.2 ± 0.6 µM and the IC50 [14] was 3.03 ± 0.24 µM. The “Tumour weight (mean)” value ([15]; group E, cisplatin 5 mg kg^−1 tail vein for 9 days) was 299.53 ± 109.60, the “Inhibition rate (IR) determined as tumour weight” value ([15]; cisplatin 5 mg kg^−1 for 9 days) was 64.10% and the IC50 [16] was 7.39 ± 0.25 µM.
